Source: PubChem BioAssay
FN deposition inh: fibronectin deposition inhibition | AH1F fibroblasts, Alexa488-fibronectin deposition fluorescence, overnight | inhibition, % at 12.6 µM | AID 743247 | 350,000 compounds, 0.086% hits;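 active = mean inhibition across replicates of 30% or more, regardless of how many single replicates reach that level; inconclusive = mean under 30% yet at least half of replicates reach 30%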;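 note: positive control wells lacked labelled fibronectin entirely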
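Schedule: 1 h cell adhesion before compound, then overnight fibronectin incubation; test system: AH1F fibroblast monolayer depositing Alexa488-labelled fibronectin into matrix; quantity: 10000 AH1F cells per well; probe or stimulus: fluorescent fibronectin at 24 nM final; signal: fluorescence, ex 485 nm, em 525 nm; evaluation: percent inhibition as loss of matrix-bound fibronectin fluorescence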
DENV2 CPE: protects cells from dengue virus 2 cytopathic effect; DENV2-infected cells, cytopathic effect rescue, plate reader; AID 651640; 350,000 compounds, 1.7% hits; CPE inhibition, % at 9.99 µM; in the data active = CPE inhibition above about 20%, passing the limit was not always enough; inconclusive = no clear call, values can overlap the other calls; tested in BHK-21 cells;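 note: 0% = median of neutral control wells and 100% = median of positive control wells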
Ecoli rRNA inh: inhibits bacterial ribosomal RNA function over humanized ribosomes; GFP signal change (wild-type ribosome), % (test concentration not listed); E. coli WT GFP vs humanized-ribosome RFP mutants, fluorescence, 24 h; stronger effect = lower value; DMSO median 0, no signal -100; 350,000 compounds, 1.6% hits;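 active = significant combined selectivity score with lowered wild-type GFP, culture density cut under 30%, mutant RFP and density less affected; inactive = any of these conditions unmet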
PglD DTNB: blocks C. jejuni PglD acetyltransferase activity. purified PglD enzyme, DTNB colorimetric CoA detection. inhibition, % at 12.5 µM. 360,000 compounds, 0.098% hits. AID 602405; in the data active = inhibition above about 16%, passing the limit was not always enough; inconclusive = no clear call, values can overlap the other calls
Env fusion inh: HIV envelope-mediated fusion inhibition | HeLa-JRFL Env/CEM21 cell fusion, luciferase | inhibition, % at 12.3 µM | 360,000 compounds, 1.1% hits | AID 651610;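 active = mean replicate inhibition score of at least 50 and every replicate individually at or above 50; inconclusive = only one of the two criteria met; inactive = mean below 50 and not all replicates reaching 50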;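 note: 0% = plate neutral controls and 100% = maraviroc near 300 nM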
PGC1a acetyl inh: PGC1a acetylation modulation, inhibitor mode; AID 651687; 350,000 compounds, 0.17% hits; U2OS PGC1a acetylation, AlphaScreen anti-acetyl-lysine; with virally co-expressed GCN5 acetyltransferase; inhibition, % at 15.6 µM;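 active = every replicate shows inhibition of at least 40%; inconclusive = mean inhibition at least 40% but some replicate below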;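 note: 0% = neutral control wells and 100% = positive control wells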
Active calls of the source: *; ? = inconclusive; / = no result given; [ ] = another dose, or the depositor's remark. Sampled rows, rich in hits. Any-hit rate of the full collection: about 3.5%.

SMILES	FN deposition inh	DENV2 CPE	Ecoli rRNA inh	PglD DTNB	Env fusion inh	PGC1a acetyl inh
O=C(NC[C@H]1N[C@H](CO)[C@H]1c1ccccc1)c1ccccc1F	-1.2	22.9*	-3.5	-2.8	/	4.1
NS(=O)(=O)c1ccc(Sc2ccccn2)c([N+](=O)[O-])c1	-9.6	1.9	9.3	0.8	-3.3	3.3
CCS(=O)(=O)N1CCC2(CC1)CN(C(=O)c1ccc(F)cc1)[C@@H](CO)c1c2c2ccc(OC)cc2n1C	/	24.2*	-0.2	/	/	-0.4
CCC(=O)N(C)C[C@@H]1Oc2ncc(C#CCc3ccccc3)cc2C(=O)N([C@@H](C)CO)C[C@@H]1C	/	17.0	6.0	-0.7	4.2[16.7 µM]	9.0
C[C@@H]1CN([C@@H](C)CO)C(=O)c2cc(C#Cc3cccc(F)c3)cnc2O[C@@H]1CN(C)C(=O)C1CCCCC1	/	9.7	0.4	3.4	14.7[16.7 µM]	-2.4
CO[C@@H](CN(C)S(=O)(=O)c1ccc(Cl)cc1)[C@H](C)CN([C@@H](C)CO)S(=O)(=O)c1cccc(Cl)c1	4.1	0.0	5.4	0.0	74.3*[16.7 µM]	-30.6
O=C(O)c1ccc(N/N=C/c2cn(Cc3ccc(F)cc3)c3ccccc23)cc1	3.8	-0.1	-34.2*	3.9	-48.5	11.5
O=C(NCc1ccc(-c2nc3ccccc3s2)cc1)c1ccco1	-0.4	-3.4	-19.9*	-20.4	-19.4	-9.7
CCC/C(=C1/c2ccccc2C(=O)N1c1ccccc1)c1c(C)noc1C	-3.0	-3.5	-25.1*	/	15.2	/
Cn1c(=O)[nH]c(=O)c2c1nc(N1CCNCC1)n2Cc1ccccc1	-9.7	4.5	19.1	-3.4	3.8	-5.4
C[C@@H]1CN([C@@H](C)CO)C(=O)c2cccc(NC(=O)Nc3ccc(C(F)(F)F)cc3)c2O[C@H]1CN(C)Cc1ccncc1	/	11.4	0.6	0.3	/	2.8
O=C(NC1CCCC1)c1nc(-c2c(F)cccc2F)oc1-c1ccccc1	4.7	21.7*	1.4	/	27.5	/
Cc1cc(C2(c3ccc(O)c(C)c3)OC(=O)c3ccccc32)ccc1O	2.3	-11.1	-37.1	/	/	/
CC(C)NC(=O)N(C)C[C@H]1Oc2ccc(NS(C)(=O)=O)cc2C(=O)N([C@H](C)CO)C[C@@H]1C	-4.6	-9.3	4.7	0.5	-3.9[16.7 µM]	14.4
O=C(C[C@@H]1CC[C@@H]2[C@H](COC[C@H](O)CN2Cc2ccc(Oc3ccccc3)cc2)O1)N1CCCCC1	-12.5	-6.6	-56.7	-3.2	/	1.2
COc1ccc(S(=O)(=O)N(C)C[C@@H]2OCCCC[C@H](C)Oc3ccc(NC(=O)Nc4cccc5ccccc45)cc3C(=O)N([C@@H](C)CO)C[C@H]2C)cc1	/	0.0	2.4	1.6	5.7[16.7 µM]	-16.5
Cc1cc(C(=O)NCC(=O)OCC(=O)Nc2ccc(OC(F)F)cc2)ccc1[N+](=O)[O-]	5.0	2.7	-21.9*	/	15.1	11.4
O=C(/C=C/c1ccc(S(=O)(=O)NCc2ccco2)cc1)NCc1ccccc1Cl	3.4	-5.5	-26.8*	/	3.0	/
O=C(CC1CC1)N[C@H]1C[C@@H]2O[C@@H](CO)CC[C@@H]2O[C@@H]1CCc1ccc(C#Cc2ccccc2)cc1	/	21.3*	/	/	/	-15.0
O=C(O)Cn1nc(-c2ccccc2)cc1-c1ccccc1	0.7	80.1*	5.0	3.8	-42.4	18.8
Cc1c(NC(=O)c2cccc(NC(=O)COc3ccccc3C#N)c2)c(=O)n(-c2ccccc2)n1C	3.1	-6.7	3.6	/	59.6*	/
Cc1[nH]n(-c2ccccc2)c(=O)c1C(=O)c1ccccc1	-3.4	7.7	-28.9	-0.6	-6.2	-2.0
C/C=C/C(=O)Nc1cccc(C2=NOC3(C2)C[C@H](C(N)=O)N(C(=O)/C=C/C)C3)c1 (stereo not given in full)	-1.6	-6.3	4.4	2.9	-14.0	/
Fc1ccccc1C1c2[nH]c3ccccc3c2CCN1CCCn1cccn1 (stereo not given)	3.6	31.3*	-11.0	/	-12.1	-22.9
CC(C)NC(=O)NCC[C@@H]1CC[C@H](NS(=O)(=O)c2ccccc2)[C@H](CO)O1	/	/	2.3	/	/	/
SMILES	FN deposition inh	DENV2 CPE	Ecoli rRNA inh	PglD DTNB	Env fusion inh	PGC1a acetyl inh
C[C@H](CO)N1C[C@H](C)[C@H](CN(C)Cc2ccc3cccnc3c2)OCc2cn(nn2)CCCC1=O	-6.8	/	-3.5	/	/	-0.6
C[C@H](CO)N1C[C@H](C)[C@@H](CN(C)Cc2ccc(Oc3ccccc3)cc2)Oc2ccc(NC(=O)Cn3cnnn3)cc2CC1=O	3.9	104.8*	-56.6	0.2	-0.2[16.7 µM]	-3.3
COc1cc(Nc2ccn3nccc3n2)cc(OC)c1OC	8.8	22.7*	-6.6	-1.7	-66.9	9.1
Cc1noc(C)c1NC(=O)Nc1cccc2c1O[C@@H](CN(C)Cc1ccc(-c3ccccc3)cc1)[C@H](C)CN([C@H](C)CO)C2=O	/	38.7*	-6.9	-3.0	/	-4.6
C[C@H]1CN([C@@H](C)CO)C(=O)c2cc(C#CCc3ccccc3)cnc2O[C@@H]1CN(C)Cc1ccccc1	/	?	3.3	/	/	1.4
C[C@@H]1CCCCO[C@H](CN(C)C(=O)CCCN(C)C)[C@H](C)CN([C@@H](C)CO)C(=O)c2cc(N(C)C)ccc2O1	/	6.4	-1.7	-0.2	0.1[16.7 µM]	2.3
Cc1noc(C)c1S(=O)(=O)N(C)C[C@@H]1Oc2ccc(NC(=O)Cc3ccccc3)cc2CC(=O)N([C@H](C)CO)C[C@@H]1C	/	5.6	5.3	4.1	64.9*[16.7 µM]	-1.3
CC(=O)C12OC1CC1C3CCC4=CC(=O)CCC4(C)C3CCC12C (stereo not given)	-14.0	-5.3	-23.2*	2.5	-97.0	/
Cc1c(Cl)cccc1N1C(=O)c2ccccc2C1=O	-3.1	/	/	0.7	-1.6	1.6
COC1=CC(=O)OC(c2cccc(OC)c2)C1 (stereo not given)	8.1	-8.6	5.6	/	-5.7	/
COc1cccc(Cn2c(NCc3cccnc3)nc3c2c(=O)n(C)c(=O)n3C)c1	/	/	/	/	/	71.3*
CC(C)CC#Cc1ccc([C@H]2[C@@H](CO)N3C(=O)CN(C(=O)NC4CCCCC4)C[C@H]23)cc1	/	-2.4	-42.1	/	/	-15.8
C[C@H]1CN([C@@H](C)CO)C(=O)Cc2cc(NC(=O)Cn3cnnn3)ccc2O[C@H]1CN(C)Cc1ccc(C(F)(F)F)cc1	/	18.8	0.6	-1.5	91.9*[16.7 µM]	-2.9
CC(C)NC(=O)Nc1ccc2c(c1)C(=O)N([C@H](C)CO)C[C@@H](C)[C@H](CN(C)C(=O)Nc1ccc(C(F)(F)F)cc1)OCCCC[C@@H](C)O2	/	49.8*	-0.6	-3.2	-12.0[16.7 µM]	9.7
C[C@@H]1CN([C@H](C)CO)S(=O)(=O)c2ccc(C3=CCCCC3)cc2O[C@H]1CN(C)Cc1ccccc1	7.7	/	5.6	/	24.6[16.7 µM]	42.9*
CCN(CC)C(=O)C1(P(=O)(c2ccccc2)c2ccccc2)CCC1	7.9	3.6	14.4	-4.3	21.3	6.4
Cc1ccc(S(=O)(=O)N(CC(=O)NCCC2=CCCCC2)Cc2ccccc2F)cc1	/	/	/	-2.9	/	-5.0
CCOc1cc(CNc2ccc(Br)cc2)cc(Br)c1OCC(=O)NC(C)(C)C	/	5.1	1.2	/	/	1.5
O=C(c1cc(C2CC2)on1)N1CCN(C(c2ccccc2)c2ccccc2)CC1	-1.1	40.0*	-11.2	0.7	-29.7	0.1
